Data published in ChEMBL document CHEMBL4837245, “Discovery of VU6028418: A Highly Selective and Orally Bioavailable M4 Muscarinic Acetylcholine Receptor Antagonist” (ACS Med Chem Lett, 2021).
≈ marks a conversion by molar mass, not a printed value.

Assays:
[1] = biological target: T1, Muscarinic acetylcholine receptor M2 (Homo sapiens, UniProt P08172); test: Antagonist activity at human muscarinic M2 receptor expressed in CHO cells co-expressing Gqi5 assessed as inhibition of acetylcholine-induced calcium mobilization; format: functional, cell-based
T1 sequence (P08172 whole entry): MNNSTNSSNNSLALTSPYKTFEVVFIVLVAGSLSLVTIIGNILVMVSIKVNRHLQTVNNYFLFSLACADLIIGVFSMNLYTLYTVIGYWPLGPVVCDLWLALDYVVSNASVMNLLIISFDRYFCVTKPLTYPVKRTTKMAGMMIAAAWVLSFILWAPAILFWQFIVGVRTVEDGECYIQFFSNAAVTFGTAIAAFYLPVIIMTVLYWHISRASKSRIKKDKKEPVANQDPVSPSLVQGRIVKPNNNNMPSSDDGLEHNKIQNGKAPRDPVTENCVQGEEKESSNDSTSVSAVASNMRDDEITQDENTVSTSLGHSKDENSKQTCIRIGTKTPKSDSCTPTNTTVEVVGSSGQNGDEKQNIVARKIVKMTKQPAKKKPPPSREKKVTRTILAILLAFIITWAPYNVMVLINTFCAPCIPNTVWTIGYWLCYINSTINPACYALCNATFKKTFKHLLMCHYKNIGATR
Method in brief: (§1)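 CHO cells stably transfected with the given human mAChR subtype. Compound added before an EC80 concentration of acetylcholine; antagonism read as calcium mobilization. One independent determination in triplicate.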

[2] = biological target: T2, CYP3A4 (Homo sapiens, UniProt P08684); test: Inhibition of CYP3A4 in human liver microsomes using midazolam as substrate preincubated for 15 mins followed by NADPH addition and measured after 8 mins by LC-MS/MS analysis; format: ADME; settings: human, liver microsomes, probe midazolam; time 23 min; read-out: INH
T2 sequence (P08684 whole entry): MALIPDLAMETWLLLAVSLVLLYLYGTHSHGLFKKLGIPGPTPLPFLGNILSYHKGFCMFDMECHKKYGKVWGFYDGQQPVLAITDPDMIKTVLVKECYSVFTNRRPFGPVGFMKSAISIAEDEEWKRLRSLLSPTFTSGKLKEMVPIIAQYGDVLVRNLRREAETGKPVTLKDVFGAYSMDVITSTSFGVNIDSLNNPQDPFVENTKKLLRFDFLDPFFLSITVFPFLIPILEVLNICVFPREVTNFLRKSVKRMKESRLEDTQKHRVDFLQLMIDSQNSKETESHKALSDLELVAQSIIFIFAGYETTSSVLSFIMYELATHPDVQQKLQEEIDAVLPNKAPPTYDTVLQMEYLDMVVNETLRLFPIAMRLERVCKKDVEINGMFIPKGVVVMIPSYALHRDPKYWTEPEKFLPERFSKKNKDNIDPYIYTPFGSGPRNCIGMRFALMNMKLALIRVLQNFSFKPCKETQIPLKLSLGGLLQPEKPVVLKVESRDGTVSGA
Method in brief: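 Cocktail CYP450 inhibition assay run in human liver microsomes.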

[3] = test system: P-gp (human); test: Efflux ratio of apparent permeability basolateral to apical over apical to basolateral side at human P-gp in MDCK-MDR1 cells; format: ADME, cell-based, Canis lupus familiaris; settings: dog
Method in brief: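 MDCK cell monolayers overexpressing MDR1 (P-gp). Efflux ratio taken as Papp(B-to-A)/Papp(A-to-B).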

[4] = biological target: T3, Muscarinic acetylcholine receptor M4 (Homo sapiens, UniProt P08173); test: Antagonist activity at human muscarinic acetylcholine M4 receptor expressed in CHO cells assessed as inhibition of acetylcholine-induced calcium mobilization; format: functional, cell-based; settings: read-out: IC50
T3 sequence (P08173 whole entry): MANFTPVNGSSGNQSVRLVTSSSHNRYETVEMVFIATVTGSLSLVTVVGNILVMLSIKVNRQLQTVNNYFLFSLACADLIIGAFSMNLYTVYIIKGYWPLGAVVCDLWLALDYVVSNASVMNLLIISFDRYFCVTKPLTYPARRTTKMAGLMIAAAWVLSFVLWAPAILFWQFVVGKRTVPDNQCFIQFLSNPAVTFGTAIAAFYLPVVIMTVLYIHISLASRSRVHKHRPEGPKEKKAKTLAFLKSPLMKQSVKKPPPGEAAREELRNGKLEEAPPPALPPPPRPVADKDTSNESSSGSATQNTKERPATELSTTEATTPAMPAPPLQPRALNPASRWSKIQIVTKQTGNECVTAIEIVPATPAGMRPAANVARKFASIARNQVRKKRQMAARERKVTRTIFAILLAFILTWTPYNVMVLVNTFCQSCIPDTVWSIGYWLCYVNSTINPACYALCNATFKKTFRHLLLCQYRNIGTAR

[5] = Kinetic solubility of compound at pH 6.8; format: physicochemical; settings: buffer, read-out: Kinetic_solubility
Method in brief: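 Kinetic solubility measured at pH 6.8.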

[6] = Clearance in CD-1 mouse plasma at 1.0 mg/kg, iv measured upto 24 hrs by LC-MS/MS analysis; format: ADME, organism-based
Method in brief: (§2)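 Single iv and oral (suspension) dosing; iv/po doses 1/10 mg/kg in SD rat, 1/3 mg/kg in CD-1 mouse and beagle dog. Plasma PK parameters are means from two to three animals per species.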

[7] = Volume of distribution at steady state in CD-1 mouse at 1.0 mg/kg, iv measured upto 24 hrs by LC-MS/MS analysis; format: ADME, organism-based; settings: in vivo, read-out: Vdss
Method in brief: (§3)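 Pharmacokinetics in Sprague-Dawley rat, CD-1 mouse and beagle dog. Intravenous dose was 1 mg/kg in each species. Oral doses were given as a suspension: 10 mg/kg in rat, 3 mg/kg in mouse and dog. Each parameter is the mean of two to three animals.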

[8] = Volume of distribution at steady state in Beagle dog at 1.0 mg/kg, iv measured upto 24 hrs by LC-MS/MS analysis; format: ADME, organism-based, Canis lupus familiaris; settings: in vivo, read-out: Vdss; method in brief: as §3
[9] = Elimination half life in Sprague-Dawley rat at 1 mg/kg, iv measured upto 24 hrs by LC-MS/MS analysis; format: ADME, organism-based; settings: in vivo, read-out: beta t1/2 (converted); method in brief: as §2
[10] = Cmax in CD-1 mouse at 3 mg/kg, po measured upto 24 hrs by LC-MS/MS analysis; format: ADME, organism-based; design: route oral, dose 3 mg/kg, time <=24; settings: in vivo; method in brief: as §2
[11] = Tmax in Sprague-Dawley rat at 10 mg/kg, po measured upto 24 hrs by LC-MS/MS analysis; format: ADME, organism-based; settings: in vivo; method in brief: as §3
[12] = AUC (0 to infinity) in Beagle dog at 3 mg/kg, po measured upto 24 hrs by LC-MS/MS analysis; format: ADME, organism-based, Canis lupus familiaris; design: route oral, dose 3 mg/kg, time <=24; settings: in vivo; method in brief: as §2
[13] = Oral bioavailability in Beagle dog at 3 mg/kg measured upto 24 hrs by LC-MS/MS analysis; format: ADME, organism-based, Canis lupus familiaris; settings: in vivo; method in brief: as §2
[14] = Ratio of drug concentration in brain to plasma of Sprague-Dawley rat at 1 mg/kg, iv; format: ADME, organism-based
[15] = Ratio of drug concentration in brain to plasma of rat at 1 mg/kg, po after 1 hr; format: ADME, organism-based
Method in brief: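 At the end of the catalepsy study, 1 h after a 1 mg/kg oral dose in rats, total brain/plasma (Kp) and unbound brain/plasma (Kp,uu) ratios were determined.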

[16] = biological target: Muscarinic acetylcholine receptor M1 (Homo sapiens, UniProt P11229); test: Antagonist activity at human muscarinic M1 receptor expressed in CHO cells co-expressing Gqi5 assessed as inhibition of acetylcholine-induced calcium mobilization; format: functional; method in brief: as §1
Sequence of Muscarinic acetylcholine receptor M1 (P11229 whole entry): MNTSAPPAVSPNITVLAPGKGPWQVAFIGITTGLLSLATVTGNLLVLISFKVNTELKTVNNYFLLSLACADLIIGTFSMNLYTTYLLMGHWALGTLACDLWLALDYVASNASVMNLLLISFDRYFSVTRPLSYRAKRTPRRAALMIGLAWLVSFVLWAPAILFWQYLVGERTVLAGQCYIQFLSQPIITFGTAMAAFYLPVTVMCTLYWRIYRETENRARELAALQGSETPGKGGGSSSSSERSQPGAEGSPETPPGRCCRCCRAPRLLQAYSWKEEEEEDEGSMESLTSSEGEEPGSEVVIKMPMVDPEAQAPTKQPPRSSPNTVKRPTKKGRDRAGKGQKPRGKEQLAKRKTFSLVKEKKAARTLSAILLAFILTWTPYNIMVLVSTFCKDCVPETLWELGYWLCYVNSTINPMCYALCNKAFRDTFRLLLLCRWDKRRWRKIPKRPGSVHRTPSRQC

[17] = biological target: Cytochrome P450 2D6 (Homo sapiens, UniProt P10635); test: Time dependent inhibition of CYP2D6 (unknown origin); format: ADME
Sequence of Cytochrome P450 2D6 (P10635 whole entry): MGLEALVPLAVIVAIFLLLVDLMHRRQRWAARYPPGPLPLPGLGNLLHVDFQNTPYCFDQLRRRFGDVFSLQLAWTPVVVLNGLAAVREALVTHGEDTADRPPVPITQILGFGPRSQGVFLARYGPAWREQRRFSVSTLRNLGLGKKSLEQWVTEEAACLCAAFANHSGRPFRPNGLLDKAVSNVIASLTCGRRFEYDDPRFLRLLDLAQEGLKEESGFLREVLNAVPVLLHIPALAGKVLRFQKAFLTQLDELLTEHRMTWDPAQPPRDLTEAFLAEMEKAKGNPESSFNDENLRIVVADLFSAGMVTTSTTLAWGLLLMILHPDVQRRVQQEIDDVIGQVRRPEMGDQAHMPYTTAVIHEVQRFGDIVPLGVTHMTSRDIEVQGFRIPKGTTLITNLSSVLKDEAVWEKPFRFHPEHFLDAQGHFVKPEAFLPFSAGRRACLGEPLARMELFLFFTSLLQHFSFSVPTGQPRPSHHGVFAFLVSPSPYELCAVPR

[18] = biological target: CYP2B6 (Homo sapiens, UniProt P20813); test: Induction of CYP2B6 in human hepatocytes; format: ADME, cell-based, Hepatocyte
Sequence of CYP2B6 (P20813 whole entry): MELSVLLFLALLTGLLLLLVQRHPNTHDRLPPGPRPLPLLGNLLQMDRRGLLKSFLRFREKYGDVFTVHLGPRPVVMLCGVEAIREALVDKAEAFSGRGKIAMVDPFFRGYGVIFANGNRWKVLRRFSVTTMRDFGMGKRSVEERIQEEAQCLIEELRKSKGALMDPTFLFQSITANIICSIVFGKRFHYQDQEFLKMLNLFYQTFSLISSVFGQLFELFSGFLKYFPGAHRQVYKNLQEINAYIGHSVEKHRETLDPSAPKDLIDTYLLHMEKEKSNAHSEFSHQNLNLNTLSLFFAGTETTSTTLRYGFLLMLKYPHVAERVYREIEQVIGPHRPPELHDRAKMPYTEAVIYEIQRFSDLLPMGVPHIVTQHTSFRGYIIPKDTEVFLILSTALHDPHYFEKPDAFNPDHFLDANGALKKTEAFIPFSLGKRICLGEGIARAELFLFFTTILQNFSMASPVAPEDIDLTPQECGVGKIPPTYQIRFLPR

[19] = biological target: T2, CYP3A4; test: Induction of CYP3A4 in human hepatocytes relative to control; format: ADME, cell-based, Hepatocyte
[20] = biological target: Sigma non-opioid intracellular receptor 1 (Homo sapiens, UniProt Q99720); test: Inhibition of human sigma1 receptor at 10 uM relative to control
Sequence of Sigma non-opioid intracellular receptor 1 (Q99720 whole entry): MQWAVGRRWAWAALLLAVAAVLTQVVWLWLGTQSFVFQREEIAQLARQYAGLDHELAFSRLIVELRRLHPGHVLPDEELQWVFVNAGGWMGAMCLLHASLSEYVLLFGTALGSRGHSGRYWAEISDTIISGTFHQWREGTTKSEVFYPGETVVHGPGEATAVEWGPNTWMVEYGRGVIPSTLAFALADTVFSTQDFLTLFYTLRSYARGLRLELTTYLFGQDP

[21] = biological target: hERG (Homo sapiens, UniProt Q12809); test: Inhibition of human ERG at 10 uM relative to control
Sequence of hERG (Q12809 whole entry): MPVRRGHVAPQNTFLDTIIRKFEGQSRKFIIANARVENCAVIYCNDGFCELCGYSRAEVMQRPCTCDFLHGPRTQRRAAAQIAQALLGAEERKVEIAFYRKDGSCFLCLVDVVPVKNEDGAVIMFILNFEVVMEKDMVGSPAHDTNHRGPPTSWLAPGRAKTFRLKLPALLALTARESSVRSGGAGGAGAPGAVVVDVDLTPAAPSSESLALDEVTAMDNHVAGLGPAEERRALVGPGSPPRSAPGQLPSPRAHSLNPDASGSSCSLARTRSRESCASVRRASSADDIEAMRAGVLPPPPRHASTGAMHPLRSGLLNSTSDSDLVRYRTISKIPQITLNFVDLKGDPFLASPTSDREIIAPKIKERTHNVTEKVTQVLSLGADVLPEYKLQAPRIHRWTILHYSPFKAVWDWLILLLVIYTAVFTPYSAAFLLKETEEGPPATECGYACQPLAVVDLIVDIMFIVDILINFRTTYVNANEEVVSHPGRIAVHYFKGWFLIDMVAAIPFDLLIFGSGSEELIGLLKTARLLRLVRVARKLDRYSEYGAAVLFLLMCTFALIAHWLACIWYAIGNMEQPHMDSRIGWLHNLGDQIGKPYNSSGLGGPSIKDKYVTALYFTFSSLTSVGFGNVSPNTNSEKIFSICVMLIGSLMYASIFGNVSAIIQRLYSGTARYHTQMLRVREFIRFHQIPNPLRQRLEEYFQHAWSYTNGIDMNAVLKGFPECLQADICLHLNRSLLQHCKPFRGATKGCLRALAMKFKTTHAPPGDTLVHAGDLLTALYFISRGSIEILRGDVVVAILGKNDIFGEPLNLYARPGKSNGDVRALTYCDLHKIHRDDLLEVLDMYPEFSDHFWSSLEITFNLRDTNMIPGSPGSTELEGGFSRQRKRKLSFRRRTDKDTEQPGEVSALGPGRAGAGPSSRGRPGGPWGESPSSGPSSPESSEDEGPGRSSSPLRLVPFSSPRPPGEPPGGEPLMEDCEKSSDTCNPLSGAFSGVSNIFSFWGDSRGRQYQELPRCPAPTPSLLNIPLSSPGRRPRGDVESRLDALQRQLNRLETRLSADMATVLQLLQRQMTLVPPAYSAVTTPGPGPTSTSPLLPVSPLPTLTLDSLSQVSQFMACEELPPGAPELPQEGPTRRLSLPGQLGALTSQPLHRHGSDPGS

[22] = biological target: Voltage-gated inwardly rectifying potassium channel KCNH2 (Homo sapiens, UniProt Q12809); test: Inhibition of human ERG by patch clamp assay
Sequence of Voltage-gated inwardly rectifying potassium channel KCNH2 (Q12809 whole entry): as above

[23] = biological target: Muscarinic acetylcholine receptor M5 (Homo sapiens, UniProt P08912); test: Antagonist activity at human muscarinic M5 receptor expressed in CHO cells co-expressing Gqi5 assessed as inhibition of acetylcholine-induced calcium mobilization; format: functional; method in brief: as §1
Sequence of Muscarinic acetylcholine receptor M5 (P08912 whole entry): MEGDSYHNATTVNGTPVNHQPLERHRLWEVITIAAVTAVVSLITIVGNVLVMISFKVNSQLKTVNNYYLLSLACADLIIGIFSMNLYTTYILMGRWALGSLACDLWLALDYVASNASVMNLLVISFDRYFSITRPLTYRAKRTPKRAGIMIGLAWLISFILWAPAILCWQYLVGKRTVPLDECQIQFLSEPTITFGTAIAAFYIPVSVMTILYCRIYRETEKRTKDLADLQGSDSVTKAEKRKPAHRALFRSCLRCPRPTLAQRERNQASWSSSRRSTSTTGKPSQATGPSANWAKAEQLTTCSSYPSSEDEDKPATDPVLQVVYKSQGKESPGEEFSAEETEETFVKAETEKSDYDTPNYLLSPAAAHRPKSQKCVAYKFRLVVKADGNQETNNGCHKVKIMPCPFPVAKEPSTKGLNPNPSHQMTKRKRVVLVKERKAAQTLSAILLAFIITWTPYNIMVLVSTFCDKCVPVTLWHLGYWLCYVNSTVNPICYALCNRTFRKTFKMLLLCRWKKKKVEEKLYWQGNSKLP

## Fc1cc(F)c(F)c(-c2ccc(N[C@H]3C[C@@H]4CN(CC5CCOCC5)C[C@@H]4C3)nn2)c1
[1]
  IC50: 3.5 µM
[2]
  IC50 at 8 min: > 30 µM
[3]
  efflux ratio: 8.9
[4]
  IC50: 4.1 nM
[5]
  solubility kinetic: 85.1 µM (≈ 36.8 µg/mL)
[6]
  clearance: 17 mL/min/kg
[7]
  Vd: 10.6 L/kg
[8]
  Vd: 8.5 L/kg
[9]
  half-life: 780 min
[10]
  Cmax: 181 ng/mL
[11]
  Tmax: 1.5 h
[12]
  AUC: 1100 ng·h/mL
[13]
  bioavailability: 86%
[14]
  Kp: 6.4
[15]
  Kp at 1 h: 3.4
[16]
  IC50: > 10 µM
[17]
  IC50: > 100 µM
[18]
  EC50: 1900 nM
[19]
  Emax: 2.1%
[20]
  inhibition: 101%
[21]
  inhibition at 10 µM: 61%
[22]
  IC50: 431 nM
[23]
  IC50: > 10 µM
